Results published in ChEMBL document CHEMBL3272156, “(Vinylaryloxy)acetic acids. A new class of diuretic agents. 4. Various ((2-substituted and 2,2-disubstituted vinyl)aryloxy)acetic acids” (1976).

Columns and labels:
Canis familiaris [1] = assay: Diuretic activity in mongrel dog anesthetized with sodium pentobarbital assessed as urine volume at 10 mg/kg, iv measured after 15 to 45 mins post dose (reference value: 1 to 5 ml/min); format: functional, Canis lupus familiaris
How it was run: (§1)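 Dogs given compound iv as the Na salt in water; clearance procedure per ref 1. Baseline is the mean of two 15-min clearance periods before dosing. Response is the mean of two consecutive 15-min periods of maximal Na+ excretion, usually 15–45 min after dosing. Values are from single representative experiments in a series of three or four dogs.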

Canis familiaris [2] = assay: Diuretic activity in mongrel dog anesthetized with sodium pentobarbital assessed as urine Cl- level at 10 mg/kg, iv measured after 15 to 45 mins post dose (reference value: 0 to 30 uequiv/min); format: functional, Canis lupus familiaris; how it was run: as §1
Canis familiaris [3] = assay: Diuretic activity in mongrel dog anesthetized with sodium pentobarbital assessed as urine K+ level at 10 mg/kg, iv measured after 15 to 45 mins post dose (reference value: 10 to 44 uequiv/min); format: functional, Canis lupus familiaris; how it was run: as §1
Canis familiaris [4] = assay: Diuretic activity in mongrel dog anesthetized with sodium pentobarbital assessed as urine Na+ level at 10 mg/kg, iv measured after 15 to 45 mins post dose (reference value: 3 to 44 uequiv/min); format: functional, Canis lupus familiaris; how it was run: as §1
Canis familiaris [5] = assay: Diuretic activity in mongrel dog anesthetized with sodium pentobarbital assessed as urine volume at 25 mg/kg, iv measured after 15 to 45 mins post dose (reference value: 1 to 5 ml/min); format: functional, Canis lupus familiaris; how it was run: as §1
Canis familiaris [6] = assay: Diuretic activity in mongrel dog anesthetized with sodium pentobarbital assessed as urine Cl- level at 25 mg/kg, iv measured after 15 to 45 mins post dose (reference value: 0 to 30 uequiv/min); format: functional, Canis lupus familiaris; how it was run: as §1
Canis familiaris [7] = assay: Diuretic activity in mongrel dog anesthetized with sodium pentobarbital assessed as urine Na+ level at 25 mg/kg, iv measured after 15 to 45 mins post dose (reference value: 3 to 44 uequiv/min); format: functional, Canis lupus familiaris; how it was run: as §1
Canis familiaris [8] = assay: Diuretic activity in mongrel dog anesthetized with sodium pentobarbital assessed as urine K+ level at 25 mg/kg, iv measured after 15 to 45 mins post dose (reference value: 10 to 44 uequiv/min); format: functional, Canis lupus familiaris; how it was run: as §1
Canis familiaris [9] = assay: Diuretic activity in mongrel dog […] assessed as urine Cl- level per 6 hrs at 10 mg/kg, po as gelatin capsules (reference value: 2 equiv/6 hrs); format: functional, Canis lupus familiaris
How it was run: (§2)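 Trained female mongrel dogs (8–10 kg) given 100 ml water the day before and fasted overnight. On test day they received 250 ml water orally, then 500 ml 1 h later. One hour after that, bladders were catheter-emptied and compound or placebo was given orally in gelatin capsules. Dogs were kept in metabolism cages, and spontaneous urine was pooled with catheter urine at 6 h. Volume and Na+, K+ and Cl− were measured; results are averages per dog group.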

Canis familiaris [10] = assay: Diuretic activity in mongrel dog […] assessed as urine K+ level per 6 hrs at 10 mg/kg, po as gelatin capsules (reference value: 1 equiv/6 hrs); format: functional, Canis lupus familiaris; how it was run: as §2
Canis familiaris [11] = assay: Diuretic activity in mongrel dog […] assessed as urine Na+ level per 6 hrs at 10 mg/kg, po as gelatin capsules (reference value: 2 equiv/6 hrs); format: functional, Canis lupus familiaris; how it was run: as §2
Canis familiaris [12] = assay: Diuretic activity in mongrel dog anesthetized with sodium pentobarbital assessed as urine Na+ level at 1 mg/kg, iv measured after 15 to 45 mins post dose (reference value: 3 to 44 uequiv/min); format: functional, Canis lupus familiaris; how it was run: as §1
Canis familiaris [13] = assay: Diuretic activity in mongrel dog anesthetized with sodium pentobarbital assessed as urine K+ level at 5 mg/kg, iv measured after 15 to 45 mins post dose (reference value: 10 to 44 uequiv/min); format: functional, Canis lupus familiaris; how it was run: as §1
Canis familiaris [14] = assay: Diuretic activity in mongrel dog anesthetized with sodium pentobarbital assessed as urine Cl- level at 1 mg/kg, iv measured after 15 to 45 mins post dose (reference value: 0 to 30 uequiv/min); format: functional, Canis lupus familiaris; how it was run: as §1
Canis familiaris [15] = assay: Diuretic activity in mongrel dog anesthetized with sodium pentobarbital assessed as urine volume at 1 mg/kg, iv measured after 15 to 45 mins post dose (reference value: 1 to 5 ml/min); format: functional, Canis lupus familiaris; how it was run: as §1
Canis familiaris [16] = assay: Diuretic activity in mongrel dog anesthetized with sodium pentobarbital assessed as urine volume at 5 mg/kg, iv measured after 15 to 45 mins post dose (reference value: 1 to 5 ml/min); format: functional, Canis lupus familiaris; how it was run: as §1
Canis familiaris [17] = assay: Diuretic activity in mongrel dog anesthetized with sodium pentobarbital assessed as urine Cl- level at 5 mg/kg, iv measured after 15 to 45 mins post dose (reference value: 0 to 30 uequiv/min); format: functional, Canis lupus familiaris; how it was run: as §1
Canis familiaris [18] = assay: Diuretic activity in mongrel dog anesthetized with sodium pentobarbital assessed as urine K+ level at 1 mg/kg, iv measured after 15 to 45 mins post dose (reference value: 10 to 44 uequiv/min); format: functional, Canis lupus familiaris; how it was run: as §1
Canis familiaris [19] = assay: Diuretic activity in mongrel dog anesthetized with sodium pentobarbital assessed as urine Na+ level at 5 mg/kg, iv measured after 15 to 45 mins post dose (reference value: 3 to 44 uequiv/min); format: functional, Canis lupus familiaris; how it was run: as §1
Canis familiaris [20] = assay: Diuretic activity in mongrel dog […] assessed as urine K+ level per 6 hrs at 5 mg/kg, po as gelatin capsules (reference value: 1 equiv/6 hrs); format: functional, Canis lupus familiaris; how it was run: as §2
Canis familiaris [21] = assay: Diuretic activity in mongrel dog […] assessed as urine Na+ level per 6 hrs at 5 mg/kg, po as gelatin capsules (reference value: 2 equiv/6 hrs); format: functional, Canis lupus familiaris; how it was run: as §2
Canis familiaris [22] = assay: Diuretic activity in mongrel dog […] assessed as urine Cl- level per 6 hrs at 5 mg/kg, po as gelatin capsules (reference value: 2 equiv/6 hrs); format: functional, Canis lupus familiaris; how it was run: as §2
Canis familiaris [23] = assay: Diuretic activity in mongrel dog […] assessed as urine Na+ level per 6 hrs at 1 mg/kg, po as gelatin capsules (reference value: 2 equiv/6 hrs); format: functional, Canis lupus familiaris; how it was run: as §2
Canis familiaris [24] = assay: Diuretic activity in mongrel dog […] assessed as urine Cl- level per 6 hrs at 1 mg/kg, po as gelatin capsules (reference value: 2 equiv/6 hrs); format: functional, Canis lupus familiaris; how it was run: as §2
Canis familiaris [25] = assay: Diuretic activity in mongrel dog assessed as urine Cl- level per 6 hrs at 0.3 mg/kg, po as gelatin capsules (reference value: 2 equiv/6 hrs)
Canis familiaris [26] = assay: Diuretic activity in mongrel dog […] assessed as urine K+ level per 6 hrs at 1 mg/kg, po as gelatin capsules (reference value: 1 equiv/6 hrs); format: functional, Canis lupus familiaris; how it was run: as §2
Canis familiaris [27] = assay: Diuretic activity in mongrel dog […] assessed as urine K+ level per 6 hrs at 0.3 mg/kg, po as gelatin capsules (reference value: 1 equiv/6 hrs); format: functional, Canis lupus familiaris; how it was run: as §2
Canis familiaris [28] = assay: Diuretic activity in mongrel dog […] assessed as urine Na+ level per 6 hrs at 0.3 mg/kg, po as gelatin capsules (reference value: 2 equiv/6 hrs); format: functional, Canis lupus familiaris; how it was run: as §2

| SMILES | Activity (Canis familiaris [1]) | Activity (Canis familiaris [2]) | Activity (Canis familiaris [3]) | Activity (Canis familiaris [4]) | also measured |
| --- | --- | --- | --- | --- | --- |
| C=Cc1ccc(OCC(=O)O)c(Cl)c1Cl | 1 mL/min | 2 uEq/min | 29 uEq/min | 34 uEq/min |  |
| N#CC(C#N)=Cc1ccc(OCC(=O)O)cc1 | 2 mL/min | 45 uEq/min | 10 uEq/min | 64 uEq/min |  |
| N#CC(C#N)=Cc1ccc(OCC(=O)O)cc1Cl | 2 mL/min | 14 uEq/min | 34 uEq/min | 14 uEq/min |  |
| N#CC(C#N)=Cc1ccc(OCC(=O)O)c(Cl)c1Cl | 5 mL/min | 665 uEq/min | 100 uEq/min | 736 uEq/min |  |
| CC(=C(C#N)C#N)c1ccc(OCC(=O)O)c(Cl)c1Cl | 2 mL/min | 125 uEq/min | 38 uEq/min | 123 uEq/min |  |
| N#C/C(=C\c1ccc(OCC(=O)O)c(Cl)c1Cl)C(N)=O | 4 mL/min | 88 uEq/min | 35 uEq/min | 180 uEq/min |  |
| CCOC(=O)/C(C#N)=C/c1ccc(OCC(=O)O)cc1 | 2 mL/min | 25 uEq/min | 29 uEq/min | 25 uEq/min | Activity (Canis familiaris [5]): 1 mL/min; Activity (Canis familiaris [6]): 16 uEq/min; Activity (Canis familiaris [7]): 79 uEq/min; Activity (Canis familiaris [8]): 43 uEq/min |
| N#C/C(=C\c1ccc(OCC(=O)O)c(Cl)c1Cl)C(=O)O | 1 mL/min | 29 uEq/min | 32 uEq/min | 38 uEq/min |  |
| N#C/C(=C\c1ccc(OCC(=O)O)c(Cl)c1Cl)S(N)(=O)=O |  |  |  |  | Activity (Canis familiaris [9]): 6 equiv; Activity (Canis familiaris [10]): 4 equiv; Activity (Canis familiaris [11]): 6 equiv |
| NC(=O)C(=Cc1ccc(OCC(=O)O)c(Cl)c1Cl)C(N)=O | 3 mL/min | 145 uEq/min | 86 uEq/min | 195 uEq/min |  |
| CCOC(=O)C(=Cc1ccc(OCC(=O)O)cc1)C(=O)OCC |  |  |  |  | Activity (Canis familiaris [5]): 1 mL/min; Activity (Canis familiaris [6]): 20 uEq/min; Activity (Canis familiaris [7]): 44 uEq/min; Activity (Canis familiaris [8]): 45 uEq/min |
| CCOC(=O)C(=Cc1ccc(OCC(=O)O)c(Cl)c1Cl)C(=O)OCC |  |  |  |  | Activity (Canis familiaris [12]): 200 uEq/min; Activity (Canis familiaris [13]): 113 uEq/min; Activity (Canis familiaris [14]): 198 uEq/min; Activity (Canis familiaris [15]): 2 mL/min; Activity (Canis familiaris [16]): 4 mL/min; Activity (Canis familiaris [17]): 261 uEq/min; Activity (Canis familiaris [18]): 54 uEq/min; Activity (Canis familiaris [19]): 313 uEq/min |
| CS(=O)(=O)C(=Cc1ccc(OCC(=O)O)c(Cl)c1Cl)S(C)(=O)=O |  |  |  |  | Activity (Canis familiaris [5]): 3 mL/min; Activity (Canis familiaris [6]): 34 uEq/min; Activity (Canis familiaris [7]): 31 uEq/min; Activity (Canis familiaris [8]): 48 uEq/min |
| CC(=O)/C(=C/c1ccc(OCC(=O)O)c(Cl)c1Cl)S(=O)(=O)c1ccccc1 | 3 mL/min | 166 uEq/min | 58 uEq/min | 183 uEq/min |  |
| O=C(O)COc1ccc(/C=C(/C(=O)Oc2ccccc2)S(=O)(=O)Oc2ccccc2)c(Cl)c1Cl |  |  |  |  | Activity (Canis familiaris [9]): 6 equiv; Activity (Canis familiaris [10]): 2 equiv; Activity (Canis familiaris [11]): 6 equiv |
| O=C(O)COc1ccc(/C=C2\C(=O)C3CCN2CC3)c(Cl)c1Cl | 4 mL/min | 115 uEq/min | 70 uEq/min | 172 uEq/min |  |
| N#C/C=C/c1ccc(OCC(=O)O)c(Cl)c1Cl | 6 mL/min | 484 uEq/min | 59 uEq/min | 448 uEq/min | Activity (Canis familiaris [20]): 4 equiv; Activity (Canis familiaris [21]): 12 equiv; Activity (Canis familiaris [22]): 17 equiv |
| C=C(CC)C(=O)c1ccc(OCC(=O)O)c(Cl)c1Cl [ETHACRYNIC ACID] |  |  |  |  | Activity (Canis familiaris [23]): 21 equiv; Activity (Canis familiaris [24]): 26 equiv; Activity (Canis familiaris [25]): 10 equiv; Activity (Canis familiaris [26]): 5 equiv; Activity (Canis familiaris [27]): 2 equiv; Activity (Canis familiaris [28]): 8 equiv |
